Reference: ChEMBL document CHEMBL4689842, “EUbOPEN Chemogenomics Library wave 1” (2021)

Tested on: HEK-293T
Assay: Multiplex assay against HEK293T;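 as to Population Tubulin-Different-Phenotype (%): share of the cells with healthy nuclei that show this phenotype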
Assay type: toxicity, cell-based
Details: human
Procedure, shortened: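 On a CQ1 microscope at 37°C and 5% CO2, live cells were imaged after compound addition. They had been stained at seeding with Hoechst33342, BioTracker Green Microtubule Cytoskeleton Dye, MitoTracker Red and Annexin V Alexa Fluor 680. CellPathfinder machine-learning gating assigned cells to Hoechst high-intensity objects or normal cells, normal cells to healthy, pyknosed or fragmented nuclei, and pyknosed cells to mitotic or apoptotic. Tubulin, mitochondrial-mass and membrane-permeability phenotypes are per cents of healthy-nucleus cells.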

[1] = 12 h, 1 µM, compound concentration 1 uM, replicate 1
[2] = 12 h, 1 µM, compound concentration 1 uM, replicate 2
[3] = 12 h, 10 µM, compound concentration 10 uM, replicate 1
[4] = 12 h, 10 µM, compound concentration 10 uM, replicate 2
[5] = 24 h, 1 µM, compound concentration 1 uM, replicate 1
[6] = 24 h, 1 µM, compound concentration 1 uM, replicate 2
[7] = 24 h, 10 µM, compound concentration 10 uM, replicate 1
[8] = 24 h, 10 µM, compound concentration 10 uM, replicate 2
[9] = 48 h, 1 µM, compound concentration 1 uM, replicate 1
[10] = 48 h, 1 µM, compound concentration 1 uM, replicate 2
[11] = 48 h, 10 µM, compound concentration 10 uM, replicate 1
[12] = 48 h, 10 µM, compound concentration 10 uM, replicate 2

`C=C1/C(=C\C=C2/CCC[C@]3(C)[C@@H]([C@H](C)/C=C/[C@H](C)C(C)C)CC[C@@H]23)C[C@@H](O)C[C@@H]1O` [DOXERCALCIFEROL] was tested, and the “Population Apoptotic (%)” value [1] was 53%, the “Population Fragmented Nuclei (%)” value [1] was 17% and the “Population Healthy Nuclei (%)” value [1] was 26%. The “Population Hoechst High Intensity Objects (%)” value [1] was 23%, the “Population Membrane Permeable-Phenotype (%)” value [1] was 3% and the “Population Mitochondria Different-Phenotype (%)” value [1] was 78%. The “Population Mitotic Cells (%)” value [1] was 46%, the “Population Normal (%)” value [1] was 76% and the “Population Pyknosed Nuclei (%)” value [1] was 55%. The “Population Tubulin-Different-Phenotype (%)” value [1] was 12%, the “Total Cell Count” value [1] was 156 and the “Population Apoptotic (%)” value [2] was 10%. The “Population Fragmented Nuclei (%)” value [2] was 7%, the “Population Healthy Nuclei (%)” value [2] was 44% and the “Population Hoechst High Intensity Objects (%)” value [2] was 2%. The “Population Membrane Permeable-Phenotype (%)” value [2] was 4%, the “Population Mitochondria Different-Phenotype (%)” value [2] was 11% and the “Population Mitotic Cells (%)” value [2] was 89%. For the same molecule, the “Population Normal (%)” value [2] was 97%, the “Population Pyknosed Nuclei (%)” value [2] was 48% and the “Population Tubulin-Different-Phenotype (%)” value [2] was 11%. For the same molecule, the “Total Cell Count” value [2] was 240, the “Population Apoptotic (%)” value [3] was 50% and the “Population Fragmented Nuclei (%)” value [3] was 15%. For the same molecule, the “Population Healthy Nuclei (%)” value [3] was 25%, the “Population Hoechst High Intensity Objects (%)” value [3] was 16% and the “Population Membrane Permeable-Phenotype (%)” value [3] was 2%. For the same molecule, the “Population Mitochondria Different-Phenotype (%)” value [3] was 71%, the “Population Mitotic Cells (%)” value [3] was 49% and the “Population Normal (%)” value [3] was 83%. The “Population Pyknosed Nuclei (%)” value [3] was 59%, the “Population Tubulin-Different-Phenotype (%)” value [3] was 34% and the “Total Cell Count” value [3] was 180. For the same molecule, the “Population Apoptotic (%)” value [4] was 13%, the “Population Fragmented Nuclei (%)” value [4] was 7% and the “Population Healthy Nuclei (%)” value [4] was 35%. The “Population Hoechst High Intensity Objects (%)” value [4] was 3%, the “Population Membrane Permeable-Phenotype (%)” value [4] was 6% and the “Population Mitochondria Different-Phenotype (%)” value [4] was 20%. For the same molecule, the “Population Mitotic Cells (%)” value [4] was 86%, the “Population Normal (%)” value [4] was 96% and the “Population Pyknosed Nuclei (%)” value [4] was 56%. For the same molecule, the “Population Tubulin-Different-Phenotype (%)” value [4] was 23%, the “Total Cell Count” value [4] was 211 and the “Population Apoptotic (%)” value [5] was 52%. The “Population Fragmented Nuclei (%)” value [5] was 22%, the “Population Healthy Nuclei (%)” value [5] was 27% and the “Population Hoechst High Intensity Objects (%)” value [5] was 23%. The “Population Membrane Permeable-Phenotype (%)” value [5] was 0%, the “Population Mitochondria Different-Phenotype (%)” value [5] was 63% and the “Population Mitotic Cells (%)” value [5] was 47%. The “Population Normal (%)” value [5] was 76%, the “Population Pyknosed Nuclei (%)” value [5] was 50% and the “Population Tubulin-Different-Phenotype (%)” value [5] was 30%. The “Total Cell Count” value [5] was 170, the “Population Apoptotic (%)” value [6] was 10% and the “Population Fragmented Nuclei (%)” value [6] was 7%. The “Population Healthy Nuclei (%)” value [6] was 59%, the “Population Hoechst High Intensity Objects (%)” value [6] was 3% and the “Population Membrane Permeable-Phenotype (%)” value [6] was 9%. The “Population Mitochondria Different-Phenotype (%)” value [6] was 5%, the “Population Mitotic Cells (%)” value [6] was 89% and the “Population Normal (%)” value [6] was 96%. For the same molecule, the “Population Pyknosed Nuclei (%)” value [6] was 32%, the “Population Tubulin-Different-Phenotype (%)” value [6] was 12% and the “Total Cell Count” value [6] was 305. For the same molecule, the “Population Apoptotic (%)” value [7] was 39%, the “Population Fragmented Nuclei (%)” value [7] was 20% and the “Population Healthy Nuclei (%)” value [7] was 26%. For the same molecule, the “Population Hoechst High Intensity Objects (%)” value [7] was 18%, the “Population Membrane Permeable-Phenotype (%)” value [7] was 7% and the “Population Mitochondria Different-Phenotype (%)” value [7] was 78%. The “Population Mitotic Cells (%)” value [7] was 60%, the “Population Normal (%)” value [7] was 81% and the “Population Pyknosed Nuclei (%)” value [7] was 52%. For the same molecule, the “Population Tubulin-Different-Phenotype (%)” value [7] was 58%, the “Total Cell Count” value [7] was 191 and the “Population Apoptotic (%)” value [8] was 25%. For the same molecule, the “Population Fragmented Nuclei (%)” value [8] was 9%, the “Population Healthy Nuclei (%)” value [8] was 56% and the “Population Hoechst High Intensity Objects (%)” value [8] was 1%. For the same molecule, the “Population Membrane Permeable-Phenotype (%)” value [8] was 10%, the “Population Mitochondria Different-Phenotype (%)” value [8] was 7% and the “Population Mitotic Cells (%)” value [8] was 74%. The “Population Normal (%)” value [8] was 98%, the “Population Pyknosed Nuclei (%)” value [8] was 34% and the “Population Tubulin-Different-Phenotype (%)” value [8] was 37%. For the same molecule, the “Total Cell Count” value [8] was 255, the “Population Apoptotic (%)” value [9] was 46% and the “Population Fragmented Nuclei (%)” value [9] was 19%. For the same molecule, the “Population Healthy Nuclei (%)” value [9] was 33%, the “Population Hoechst High Intensity Objects (%)” value [9] was 16% and the “Population Membrane Permeable-Phenotype (%)” value [9] was 0%. For the same molecule, the “Population Mitochondria Different-Phenotype (%)” value [9] was 34%, the “Population Mitotic Cells (%)” value [9] was 53% and the “Population Normal (%)” value [9] was 83%. For the same molecule, the “Population Pyknosed Nuclei (%)” value [9] was 47%, the “Population Tubulin-Different-Phenotype (%)” value [9] was 36% and the “Total Cell Count” value [9] was 180. For the same molecule, the “Population Apoptotic (%)” value [10] was 9%, the “Population Fragmented Nuclei (%)” value [10] was 7% and the “Population Healthy Nuclei (%)” value [10] was 81%. For the same molecule, the “Population Hoechst High Intensity Objects (%)” value [10] was 3%, the “Population Membrane Permeable-Phenotype (%)” value [10] was 4% and the “Population Mitochondria Different-Phenotype (%)” value [10] was 2%. The “Population Mitotic Cells (%)” value [10] was 90%, the “Population Normal (%)” value [10] was 97% and the “Population Pyknosed Nuclei (%)” value [10] was 11%. For the same molecule, the “Population Tubulin-Different-Phenotype (%)” value [10] was 14%, the “Total Cell Count” value [10] was 601 and the “Population Apoptotic (%)” value [11] was 42%. For the same molecule, the “Population Fragmented Nuclei (%)” value [11] was 23%, the “Population Healthy Nuclei (%)” value [11] was 35% and the “Population Hoechst High Intensity Objects (%)” value [11] was 17%. The “Population Membrane Permeable-Phenotype (%)” value [11] was 5%, the “Population Mitochondria Different-Phenotype (%)” value [11] was 35% and the “Population Mitotic Cells (%)” value [11] was 57%. The “Population Normal (%)” value [11] was 82%, the “Population Pyknosed Nuclei (%)” value [11] was 40% and the “Population Tubulin-Different-Phenotype (%)” value [11] was 33%. The “Total Cell Count” value [11] was 193, the “Population Apoptotic (%)” value [12] was 22% and the “Population Fragmented Nuclei (%)” value [12] was 9%. The “Population Healthy Nuclei (%)” value [12] was 79%, the “Population Hoechst High Intensity Objects (%)” value [12] was 2% and the “Population Membrane Permeable-Phenotype (%)” value [12] was 6%. For the same molecule, the “Population Mitochondria Different-Phenotype (%)” value [12] was 4%, the “Population Mitotic Cells (%)” value [12] was 77% and the “Population Normal (%)” value [12] was 97%. The “Population Pyknosed Nuclei (%)” value [12] was 11%, the “Population Tubulin-Different-Phenotype (%)” value [12] was 24% and the “Total Cell Count” value [12] was 475.
